Measurements as given in ChEMBL document CHEMBL1143060, “Synthesis and pharmacological investigation of novel 4-benzyl-1-substituted-4H-[1,2,4]triazolo[4,3-a]quinazolin-5-ones as new class of H1-antihistaminic agents” (2007).

How the values were obtained:
Type in all cases: functional
Cavia porcellus = experiment: Antihistaminic activity in Dunkin-Hartley guinea pig assessed as protection against histamine-induced bronchospasm at 10 mg/kg, po
Procedure, shortened: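 Male Dunkin Hartley guinea pigs (250–300 g), fasted 12 h, six per group, dosed orally at 10 mg/kg in 1% CMC. They were then challenged in a closed transparent cage with nebulized histamine aerosol (0.2% aqueous histamine acid chloride, 3 ml). Preconvulsion onset time was recorded, and animals stable >6 min counted as protected. Mean preconvulsion time versus control was expressed as percent protection.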

Mus musculus [1] = experiment: Sedative-hypnotic activity in Swiss Albino mouse assessed as reduction of locomotor activity at 5 mg/kg, po after 1 hrs; design: scale not given: the % may be the effect or the level left
Procedure, shortened: (§1)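 Locomotor activity was scored at 1, 2 and 3 h after dosing, and percent reduction in locomotor activity was calculated. Significance versus control was tested by Student's t test. Animals were housed at 45–55% relative humidity on a 12 h light/dark cycle, fed standard feed, and acclimatized for one week before use.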

Mus musculus [2] = experiment: Sedative-hypnotic activity in Swiss Albino mouse assessed as reduction of locomotor activity at 5 mg/kg, po after 2 hrs; design: scale not given: the % may be the effect or the level left; procedure, shortened: as §1
Mus musculus [3] = experiment: Sedative-hypnotic activity in Swiss Albino mouse assessed as reduction of locomotor activity at 5 mg/kg, po after 3 hrs; design: scale not given: the % may be the effect or the level left; procedure, shortened: as §1

`O=c1c2ccccc2n2c(CN3CCOCC3)nnc2n1Cc1ccccc1` was tested, and the Activity (Cavia porcellus) was 74.1%, the Activity (Mus musculus [1]) was 7% and the Activity (Mus musculus [2]) was 13%. For the same compound, the Activity (Mus musculus [3]) was 6%.
In the case of `O=c1c2ccccc2n2c(CN3CCNCC3)nnc2n1Cc1ccccc1`, the Activity (Cavia porcellus) is reported as 74.44%, the Activity (Mus musculus [1]) is reported as 6% and the Activity (Mus musculus [2]) is reported as 14%. It also gave an Activity (Mus musculus [3]) of 8%.
For `CN1CCN(Cc2nnc3n(Cc4ccccc4)c(=O)c4ccccc4n23)CC1`, the Activity (Cavia porcellus) was 74.83%, the Activity (Mus musculus [1]) was 8% and the Activity (Mus musculus [2]) was 17%. The Activity (Mus musculus [3]) was 7%.
`CCc1nnc2n(Cc3ccccc3)c(=O)c3ccccc3n12` showed an Activity (Cavia porcellus) of 74.39%, an Activity (Mus musculus [1]) of 7% and an Activity (Mus musculus [2]) of 12%. It also gave an Activity (Mus musculus [3]) of 9%.
With `CCCc1nnc2n(Cc3ccccc3)c(=O)c3ccccc3n12` the Activity (Cavia porcellus) was 73.87%, the Activity (Mus musculus [1]) was 9% and the Activity (Mus musculus [2]) was 15%. For the same compound, the Activity (Mus musculus [3]) was 11%.
Work on `O=c1c2ccccc2n2c(CCl)nnc2n1Cc1ccccc1` yielded an Activity (Cavia porcellus) of 72.96%, an Activity (Mus musculus [1]) of 5% and an Activity (Mus musculus [2]) of 7%. It also gave an Activity (Mus musculus [3]) of 4%.
In the case of `O=c1c2ccccc2n2c(CN3CCCC3)nnc2n1Cc1ccccc1`, the Activity (Cavia porcellus) is reported as 73.69%, the Activity (Mus musculus [1]) is reported as 8% and the Activity (Mus musculus [2]) is reported as 12%. The Activity (Mus musculus [3]) was 8%.
With `O=c1c2ccccc2n2cnnc2n1Cc1ccccc1` the Activity (Cavia porcellus) was 73.99%, the Activity (Mus musculus [1]) was 6% and the Activity (Mus musculus [2]) was 9%. It also gave an Activity (Mus musculus [3]) of 4%.
In the case of `Cc1nnc2n(Cc3ccccc3)c(=O)c3ccccc3n12`, the Activity (Cavia porcellus) is reported as 76.08%, the Activity (Mus musculus [1]) is reported as 6% and the Activity (Mus musculus [2]) is reported as 11%. It also gave an Activity (Mus musculus [3]) of 6%.
`O=c1c2ccccc2n2c(CN3CCCCC3)nnc2n1Cc1ccccc1` showed an Activity (Cavia porcellus) of 73.93%, an Activity (Mus musculus [1]) of 9% and an Activity (Mus musculus [2]) of 15%. For the same compound, the Activity (Mus musculus [3]) was 8%.
Work on `CN(C)CC[C@@H](c1ccccc1)c1ccccn1.O=C(O)/C=C\C(=O)O` [PHENIRAMINE MALEATE] yielded an Activity (Cavia porcellus) of 71%, an Activity (Mus musculus [1]) of 37% and an Activity (Mus musculus [2]) of 32%. The Activity (Mus musculus [3]) was 22%.
